Laboratory results: ChEMBL document CHEMBL1154766, “Synthesis and biological evaluation of new podophyllic aldehyde derivatives with cytotoxic and apoptosis-inducing activities” (2010)
Calls of active or inactive are those of the source. The calls are words filed in the database; no cut-off is given here.

Experiments:
[1] = system: A549; assay: Cytotoxicity against human A549 cells after 72 hrs by SRB assay; format: functional; settings: A549, 72 h
In short: (§1)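 SRB growth assay: 5 × 10³ cells/well in RPMI, attached 18 h drug-free, then compound added in DMSO/H₂O 3:7 for 72 h. Fixed with cold 50% TCA 60 min at 4 °C, stained 0.4% SRB in 1% acetic acid 10 min, bound dye solubilized in Tris, OD 490 nm. GI50 from 100[(T−T0)/(C−T0)] = 50; mean of triplicates.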

[2] = system: MDA-MB-231; assay: Cytotoxicity against human MDA-MB-231 cells after 72 hrs by SRB assay; format: functional; settings: MDA-MB-231, 72 h; in short: as §1
[3] = system: HT-29; assay: Cytotoxicity against human HT-29 cells after 72 hrs by SRB assay; format: functional; settings: HT-29, 72 h; in short: as §1
[4] = system: HT-29; assay: Cell cycle arrest in human HT-29 cells assessed as accumulation at G0/G1 phase at 1 uM after 72 hrs by flow cytometry; format: functional
In short: (§2)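 HT-29 cells incubated at 1 μM for 24, 48 or 72 h alongside untreated controls. (3-5) × 10⁵ cells fixed overnight in 70% ethanol at 4 °C, PBS-washed three times, then treated 1 h at room temperature with 1 mg/mL RNase A and 20 μg/mL propidium iodide. DNA content read by flow cytometry; apoptosis taken as % cells in sub-G1 peak. Representative of three independent experiments.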

[5] = system: HT-29; assay: Induction of apoptosis in human HT-29 cells assessed as accumulation at subG1 phase at 1 uM after 72 hrs by flow cytometry; format: functional; in short: as §2
[6] = system: HT-29; assay: Cell cycle arrest in human HT-29 cells assessed as accumulation at S phase at 1 uM after 24 hrs by flow cytometry; format: functional; in short: as §2
[7] = system: HT-29; assay: Cell cycle arrest in human HT-29 cells assessed as accumulation at G2/M phase at 1 uM after 72 hrs by flow cytometry; format: functional; in short: as §2
[8] = system: HT-29; assay: Cell cycle arrest in human HT-29 cells assessed as accumulation at S phase at 1 uM after 48 hrs by flow cytometry; format: functional; in short: as §2
[9] = system: HT-29; assay: Cell cycle arrest in human HT-29 cells assessed as accumulation at G2/M phase at 1 uM after 24 hrs by flow cytometry; format: functional; in short: as §2
[10] = system: HT-29; assay: Induction of apoptosis in human HT-29 cells assessed as accumulation at subG1 phase at 1 uM after 24 hrs by flow cytometry; format: functional; in short: as §2
[11] = system: HT-29; assay: Cell cycle arrest in human HT-29 cells assessed as accumulation at S phase at 1 uM after 72 hrs by flow cytometry; format: functional; in short: as §2
[12] = system: HT-29; assay: Induction of microtubule disruption in human HT-29 cells at 1 uM after 24 hrs; format: cell-based
In short: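 HT-29 cells on poly-L-lysine coverslips exposed to 1 μM for 24 h, washed in HPEM (pH 6.6), fixed with 4% paraformaldehyde 15 min, permeabilized with 0.5% Triton X-100. Anti-α-tubulin mouse monoclonal (1:150, 1 h) then CY3 anti-mouse IgG (1 h, 4 °C); nuclei DAPI-stained; imaged by confocal microscopy. Representative of at least three experiments.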

[13] = system: HT-29; assay: Cell cycle arrest in human HT-29 cells assessed as accumulation at G2/M phase at 1 uM after 48 hrs by flow cytometry; format: functional; in short: as §2
[14] = system: HT-29; assay: Induction of apoptosis in human HT-29 cells assessed as accumulation at subG1 phase at 1 uM after 48 hrs by flow cytometry; format: functional; in short: as §2
[15] = system: HT-29; assay: Cell cycle arrest in human HT-29 cells assessed as accumulation at G0/G1 phase at 1 uM after 24 hrs by flow cytometry; format: functional; in short: as §2
[16] = system: HT-29; assay: Cell cycle arrest in human HT-29 cells assessed as accumulation at G0/G1 phase at 1 uM after 48 hrs by flow cytometry; format: functional; in short: as §2

| Structure (SMILES) | GI50 [1] [nM] | GI50 [2] [nM] | GI50 [3] [nM] | other results |
| --- | --- | --- | --- | --- |
| COc1cc([C@@H]2c3cc4c(cc3C=C(C=O)[C@H]2C(=O)N2CCCC2)OCO4)cc(OC)c1OC | 6600 | 8200 | 7300 | – |
| CCNCC1=Cc2cc3c(cc2[C@@H](c2cc(OC)c(OC)c(OC)c2)[C@@H]1C(=O)N1CCCC1)OCO3 | > 20000 | > 20000 | > 20000 | – |
| CCOC(=O)COC(=O)[C@H]1[C@H](c2cc(OC)c(OC)c(OC)c2)c2cc3c(cc2[C@H](O)[C@H]1CO)OCO3 [ETHOXYCARBONYLMETHYL PICROPODOPHYLLATE] | 170 | 160 | 180 | – |
| CCCCCCCOC(=O)[C@@H]1C(C=O)=Cc2cc3c(cc2[C@H]1c1cc(OC)c(OC)c(OC)c1)OCO3 | 1000 | 2500 | 1000 | Activity [4]: 16.7%; Activity [5]: 82.3%; Activity [6]: 42.6%; Activity [7]: 0.6%; Activity [8]: 29.6%; Activity [9]: 23.2%; Activity [10]: 19.6%; Activity [11]: 0.4%; Activity [12]: inactive; Activity [13]: 15.9%; Activity [14]: 29.2%; Activity [15]: 14.6%; Activity [16]: 25.3% |
| COC(=O)[C@@H]1C(CNc2ccc(OC)cc2)=Cc2cc3c(cc2[C@H]1c1cc(OC)c(OC)c(OC)c1)OCO3 | 1000 | 2400 | 700 | – |
| CCC/N=C/C1=Cc2cc3c(cc2[C@@H](c2cc(OC)c(OC)c(OC)c2)[C@@H]1C(=O)OC)OCO3 | 41 | 1300 | 41 | – |
| CCOC(=O)[C@H]1[C@H](c2cc(OC)c(OC)c(OC)c2)c2cc3c(cc2[C@H](O)[C@H]1CO)OCO3 [ETHYL PICROPODOPHYLLATE] | 70 | 90 | 90 | – |
| CCCNCC1=Cc2cc3c(cc2[C@@H](c2cc(OC)c(OC)c(OC)c2)[C@@H]1C(=O)OCc1cc(OC)c(OC)c(OC)c1)OCO3 | 1900 | 6400 | 2000 | – |
| CCCCCCCOC(=O)[C@H]1[C@H](c2cc(OC)c(OC)c(OC)c2)c2cc3c(cc2[C@H](O)[C@H]1CO)OCO3 [HEPTYL PICROPODOPHYLLATE] | 190 | 180 | 160 | – |
| CCCNCC1=Cc2cc3c(cc2[C@@H](c2cc(OC)c(OC)c(OC)c2)[C@@H]1C(=O)OCC)OCO3 | 230 | 370 | 270 | – |
| CCNCC1=Cc2cc3c(cc2[C@@H](c2cc(OC)c(OC)c(OC)c2)[C@@H]1C(=O)OC)OCO3 | 700 | 2600 | 400 | – |
| CCC/N=C/C1=Cc2cc3c(cc2[C@@H](c2cc(OC)c(OC)c(OC)c2)[C@@H]1C(=O)OCc1cc(OC)c(OC)c(OC)c1)OCO3 | 5.2 | 130 | 4.3 | – |
| COc1cc([C@@H]2c3cc4c(cc3[C@H](O)[C@@H](CO)[C@H]2C(=O)OC/C=C/c2ccccc2)OCO4)cc(OC)c1OC [CINNAMYL PICROPODOPHYLLATE] | 200 | 180 | 150 | – |
| COC(=O)[C@@H]1C(C=O)=Cc2cc3c(cc2[C@H]1c1cc(OC)c(OC)c(OC)c1)OCO3 [PODOPHYLLIC ALDEHYDE] | 61 | 200 | 38 | – |
| CCC/N=C/C1=Cc2cc3c(cc2[C@@H](c2cc(OC)c(OC)c(OC)c2)[C@@H]1C(=O)OCC)OCO3 | 230 | 1200 | 390 | – |
| CCNC(=O)[C@H]1[C@H](c2cc(OC)c(OC)c(OC)c2)c2cc3c(cc2[C@H](O)[C@H]1CO)OCO3 | 9800 | 10000 | 10000 | – |

| Structure (SMILES) | GI50 [1] [nM] | GI50 [2] [nM] | GI50 [3] [nM] | other results |
| --- | --- | --- | --- | --- |
| COc1ccc(NCC2=Cc3cc4c(cc3[C@@H](c3cc(OC)c(OC)c(OC)c3)[C@@H]2C(=O)N2CCCC2)OCO4)cc1 | 15000 | > 17000 | 15000 | – |
| CCOC(=O)[C@@H]1C(C=O)=Cc2cc3c(cc2[C@H]1c1cc(OC)c(OC)c(OC)c1)OCO3 | 180 | 540 | 200 | – |
| CCCNCC1=Cc2cc3c(cc2[C@@H](c2cc(OC)c(OC)c(OC)c2)[C@@H]1C(=O)OC)OCO3 | 1500 | 5500 | 1000 | – |
| CC/N=C/C1=Cc2cc3c(cc2[C@@H](c2cc(OC)c(OC)c(OC)c2)[C@@H]1C(=O)OC)OCO3 | 22 | – | 2.2 | – |
| COc1cc([C@@H]2c3cc4c(cc3C=C(C=O)[C@H]2C(=O)OC/C=C/c2ccccc2)OCO4)cc(OC)c1OC | 32 | 130 | 36 | Activity [4]: 21.1%; Activity [5]: 33.7%; Activity [6]: 1.8%; Activity [7]: 23.2%; Activity [8]: 4.2%; Activity [9]: 96.4%; Activity [10]: 0.4%; Activity [11]: 22%; Activity [12]: Active; Activity [13]: 85.3%; Activity [14]: 5.2%; Activity [15]: 1.4%; Activity [16]: 5.3% |
| COc1cc([C@@H]2c3cc4c(cc3[C@H](O)[C@@H](CO)[C@H]2C(=O)OCCCBr)OCO4)cc(OC)c1OC | > 17000 | 34 | 22 | – |
| COc1cc(COC(=O)[C@@H]2C(C=O)=Cc3cc4c(cc3[C@H]2c2cc(OC)c(OC)c(OC)c2)OCO4)cc(OC)c1OC | 34 | 42 | 20 | Activity [4]: 18.3%; Activity [5]: 32.3%; Activity [6]: 1.1%; Activity [7]: 36.5%; Activity [8]: 5.1%; Activity [9]: 97.5%; Activity [10]: 0.5%; Activity [11]: 12.9%; Activity [12]: Active; Activity [13]: 79.5%; Activity [14]: 8.6%; Activity [15]: 0.9%; Activity [16]: 6.8% |
| COc1cc([C@@H]2c3cc4c(cc3[C@H](O)[C@H]3COC(=O)[C@H]23)OCO4)cc(OC)c1OC [PODOFILOX] | 12 | – | 24 | – |
| COC(=O)[C@@H]1C(/C=N/c2ccc(OC)cc2)=Cc2cc3c(cc2[C@H]1c1cc(OC)c(OC)c(OC)c1)OCO3 | 94 | – | 9.4 | – |
| C=CCOC(=O)[C@@H]1C(C=O)=Cc2cc3c(cc2[C@H]1c1cc(OC)c(OC)c(OC)c1)OCO3 | 30 | 150 | 20 | Activity [4]: 33.6%; Activity [5]: 41.6%; Activity [6]: 4.5%; Activity [7]: 8%; Activity [8]: 3.9%; Activity [9]: 91.3%; Activity [10]: 0.3%; Activity [11]: 16.8%; Activity [12]: Active; Activity [13]: 83.4%; Activity [14]: 1.8%; Activity [15]: 3.9%; Activity [16]: 10.9% |
| COC(=O)[C@@H]1C(CNc2ccc(C)cc2)=Cc2cc3c(cc2[C@H]1c1cc(OC)c(OC)c(OC)c1)OCO3 | 900 | 1500 | 800 | – |
| CCOC(=O)COC(=O)[C@@H]1C(C=O)=Cc2cc3c(cc2[C@H]1c1cc(OC)c(OC)c(OC)c1)OCO3 | 13 | 110 | 28 | Activity [4]: 16.4%; Activity [5]: 30.6%; Activity [6]: 0.9%; Activity [7]: 33.8%; Activity [8]: 3.4%; Activity [9]: 97.6%; Activity [10]: 0.5%; Activity [11]: 19.2%; Activity [12]: Active; Activity [13]: 85.6%; Activity [14]: 6.3%; Activity [15]: 1%; Activity [16]: 4.7% |
| C=CCOC(=O)[C@H]1[C@H](c2cc(OC)c(OC)c(OC)c2)c2cc3c(cc2[C@H](O)[C@H]1CO)OCO3 [ALLYL PICROPODOPHYLLATE] | 120 | 110 | 80 | – |
| CCNC(=O)[C@@H]1C(C=O)=Cc2cc3c(cc2[C@H]1c1cc(OC)c(OC)c(OC)c1)OCO3 | 4500 | 7100 | 8000 | Activity [4]: 5.3%; Activity [5]: 93.8%; Activity [6]: 9.8%; Activity [7]: 0.4%; Activity [8]: 3%; Activity [9]: 13.5%; Activity [10]: 25%; Activity [11]: 0.5%; Activity [12]: inactive; Activity [13]: 2.3%; Activity [14]: 61.7%; Activity [15]: 51.7%; Activity [16]: 33% |
| COc1cc([C@@H]2c3cc4c(cc3[C@H](O)[C@@H](CO)[C@H]2C(=O)N2CCCC2)OCO4)cc(OC)c1OC [PICROPODOPHYLLIC ACID PYRROLIDINYL AMIDE] | 6800 | 7800 | 7800 | – |
